Measured values reported in paper PMC7931189 (ACS Omega, 2021).
Entries after “also recorded” stand apart in the source; their conditions may differ.

Key:
[1] = test system: human colorectal carcinoma cells (HCT-116); test: Antiproliferative activity by the MTT assay, HCT-116; format: cell-based; settings: for IC50: Homo sapiens, HCT-116, 48 h, read-out: IC50 HCT-116; for inhibitory action on HCT-116 cells: MTT, 48 h post treatment, result in words
How it was run: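 HCT-116 cells grown in DMEM with L-glutamine, fetal bovine serum, selenium chloride and penicillin-streptomycin; exposed to test compound at 0.06–0.7 mg/mL for 48 h, untreated wells as control. MTT (5.0 mg/mL) added for 4 h, then DMSO; absorbance read at 570 nm. Percent viability calculated relative to control; one-way ANOVA with Student's t-test for p-values.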

HCT-116 cells = test: Nuclear DNA staining; format: cell-based, human; settings: 0.1 mg/mL, 48 h, compared to nontreated control
How it was run: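 HCT-116 cells exposed to test compound at 0.1 mg/mL for 48 h alongside untreated controls. Cells then fixed in 4% paraformaldehyde, permeabilised with Triton X-100 in PBS and stained with DAPI. Nuclei imaged by confocal scanning microscopy at 200× magnification and scored for loss of staining, condensation and disintegration.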

IC50 [1] | Compound | inhibitory action on HCT-116 cells [1] | nuclear staining / nuclear disintegration of DAPI stained HCT-116 cells (HCT-116 cells)
1270 ± 40 µM | CC(C)(C(=O)O)C(O)c1ccc(Cl)cc1 (stereo not shown) [compound 1, 3-(4-chlorophenyl)-3-hydroxy-2,2-dimethylpropanoic acid] | showed inhibitory activities | 
1650 ± 60 µM | CC(C)(C(=O)NN)C(O)c1ccc(Cl)cc1 (stereo not shown) [compound 2, 3-(4-chlorophenyl)-3-hydroxy-2,2-dimethylpropanehydrazide] | showed inhibitory activities | 
267 ± 30 µM | CN(C)c1ccc(C=NNC(=O)C(C)(C)C(O)c2ccc(Cl)cc2)cc1 (stereo not shown) [compound 3, 3-(4-chlorophenyl)-N′-(4-(dimethylamino)benzylidene)-3-hydroxy-2,2-dimethylpropanehydrazide] | showed inhibitory activities | significant loss (arrows) of staining; also recorded: significant loss of nuclear staining
